Published values collected from several papers.
Lines come from different studies, so protocols differ.
Cell line: MCF7
Read-out: cell growth or viability

O=C(C=Cc1ccccc1)Nc1cc(-c2ccnc(N3CCC(O)CC3)c2)ccn1  IC50 (MTT; 72 h): 2.51 µM
Cc1ccc(-c2cc(-c3ccc(N(C)C)cc3)c3c(=O)n(C)c(=O)n(C)c3n2)cc1  IC50 (MTT; 48 h): 15.8 µM
Cc1nc(Nc2ccc3c(c2)/C(=C/c2ccccc2C)C(=O)N3)c2ccccc2n1  IC50 (MTT): > 50 µM
C=CC(=O)Nc1cc(Nc2nccc(-c3cn(C)c4ccccc34)n2)c(OC)cc1N(C)CCN(C)C  IC50 (MTS; 72 h): 8.34 µM
O=C(C=Cc1ccc(O)c(O)c1)OCc1ccccc1  IC50 (MTT): 85.2 µM
COc1cc2c3c(n(CCCNCCO)c(=O)c2cc1OC)-c1nc2c(cc1C3=O)OCO2  IC50 (72 h): 0.369 µM
Cc1ccc(-c2cc(-c3ccc(Cl)c(F)c3)c3c(=O)n(C)c(=O)n(C)c3n2)cc1  IC50 (MTT; 48 h): 37 µM
COc1cc2ncnc(N(C)c3ccc4c(c3)/C(=C/c3cccc(Cl)c3)C(=O)N4C)c2cc1OC  IC50 (MTT): 6.53 µM
O=c1nc(-c2ccc(Nc3nnc(-c4ccc(Cl)cc4)c4ccccc34)cc2)cc(-c2ccccc2)[nH]1  IC50 (MTT; 72 h): 0.16 µM
COc1cc2ncnc(N(C)c3ccc4c(c3)/C(=C/c3ccccc3)C(=O)N4C)c2cc1OC (mixture of isomers)  IC50 (MTT): 9.38 µM
Cc1ccc(-c2cc(-c3ccc(Cl)cc3)c3c(=O)n(C)c(=O)n(C)c3n2)cc1  IC50 (MTT; 48 h): 7.49 µM
CN(Cc1cnc2nc(N)nc(N)c2n1)c1ccc(C(=O)N[C@@H](CCC(=O)O)C(=O)O)cc1  IC50 (MTT): 19 µM
Cc1nc(Nc2ccc3c(c2)/C(=C/c2ccccc2)C(=O)N3C)c2ccccc2n1  IC50 (MTT): 28.8 µM
CC(C)NCC(COc1cccc2ccccc12)OC(=O)C=Cc1ccc(O)c(O)c1 (centres unmarked)  IC50 (MTT): 5.37 µM
COc1ccc(-c2cc(-c3c(OC)cccc3OC)c3c(=O)n(C)c(=O)n(C)c3n2)cc1  IC50 (MTT; 48 h): 11.3 µM
Cc1nc(N(Cc2ccccc2)c2ccc3c(c2)/C(=C/c2ccccc2)C(=O)N3Cc2ccccc2)c2ccccc2n1 (mixture of isomers)  IC50 (MTT): 0.89 µM
COc1ccc(-c2cc(-c3cccc(Br)c3)c3c(=O)n(C)c(=O)n(C)c3n2)cc1  IC50 (MTT; 48 h): 13.5 µM
Cc1nc(Nc2ccc3c(c2)/C(=C/c2ccccc2Cl)C(=O)N3)c2ccccc2n1  IC50 (MTT): 6.45 µM
CCNCCCn1c2c(c3cc(OC)c(OC)cc3c1=O)C(=O)c1cc3c(nc1-2)OCO3  IC50 (72 h): 0.262 µM
COc1ccc(-c2cc(-c3ccc(OC)cc3)c3c(=O)[nH]c(=O)[nH]c3n2)cc1  IC50 (MTT; 48 h): 8.38 µM
